{"source": "ChEMBL document CHEMBL4304743", "about": "“Discovery of ( E)- N1-(3-Fluorophenyl)- N3-(3-(2-(pyridin-2-yl)vinyl)-1 H-indazol-6-yl)malonamide (CHMFL-KIT-033) as a Novel c-KIT T670I Mutant Selective Kinase Inhibitor for Gastrointestinal Stromal Tumors (GISTs)” (J Med Chem, 2019)", "key": {"[1]": {"tested_on": "Homo sapiens", "experiment": "Antitumor activity against human GIST5R cells xenografted in po dosed nude mouse assessed as reduction in tumor size administered […] via gavage for 28 days post tumor inoculation", "type": "functional, organism-based", "summary_of_the_method": "(§1)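 Female nu/nu mice (5 weeks old) given subcutaneous right-flank GIST-5R cells in Matrigel. Dosing began at tumors of 200-400 mm3; randomized, 4 mice per group. Daily oral dosing (QD) at 25, 50 or 100 mg/kg in 0.5% methylcellulose/0.4% Tween80, or vehicle alone, for 28 days. Body weight and tumor volume, (W²×L)/2, measured daily; mean±SEM.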"}, "[2]": {"target": "Macrophage colony-stimulating factor 1 receptor (Homo sapiens, UniProt P07333)", "sequence (P07333 whole entry, the tested form may be a part)": "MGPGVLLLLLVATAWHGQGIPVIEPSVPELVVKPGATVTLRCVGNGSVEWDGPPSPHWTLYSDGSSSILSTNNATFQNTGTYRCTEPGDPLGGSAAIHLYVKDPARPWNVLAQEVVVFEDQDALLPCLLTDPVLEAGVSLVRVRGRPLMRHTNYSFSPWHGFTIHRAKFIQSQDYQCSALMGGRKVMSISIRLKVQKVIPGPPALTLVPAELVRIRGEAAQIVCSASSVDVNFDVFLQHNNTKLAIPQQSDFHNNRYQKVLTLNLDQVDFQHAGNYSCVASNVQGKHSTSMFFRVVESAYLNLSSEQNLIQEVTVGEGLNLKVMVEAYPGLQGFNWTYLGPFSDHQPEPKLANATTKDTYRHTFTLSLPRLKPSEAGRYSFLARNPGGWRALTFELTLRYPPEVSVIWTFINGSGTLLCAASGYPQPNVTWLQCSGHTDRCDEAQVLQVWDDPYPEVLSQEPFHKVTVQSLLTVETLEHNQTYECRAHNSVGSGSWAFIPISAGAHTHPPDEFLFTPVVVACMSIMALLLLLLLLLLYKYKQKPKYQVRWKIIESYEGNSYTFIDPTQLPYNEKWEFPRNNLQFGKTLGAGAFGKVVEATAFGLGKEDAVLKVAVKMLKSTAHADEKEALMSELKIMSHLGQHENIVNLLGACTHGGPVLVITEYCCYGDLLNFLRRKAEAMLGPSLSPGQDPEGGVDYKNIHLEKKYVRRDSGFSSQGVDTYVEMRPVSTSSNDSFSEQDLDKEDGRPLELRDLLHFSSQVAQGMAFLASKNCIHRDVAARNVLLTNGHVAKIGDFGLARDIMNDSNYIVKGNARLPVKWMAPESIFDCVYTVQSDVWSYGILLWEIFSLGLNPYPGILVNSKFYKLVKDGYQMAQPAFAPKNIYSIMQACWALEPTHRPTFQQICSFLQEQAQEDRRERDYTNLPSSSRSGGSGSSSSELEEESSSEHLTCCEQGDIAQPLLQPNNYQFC", "experiment": "Binding affinity to wild-type human partial length CSF1R (I564 to S939 residues) expressed in bacterial expression system assessed as enzyme remaining activity at 1 uM by Kinomescan assay relative to control", "summary_of_the_method": "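KINOMEscan competition binding panel of 468 kinases and mutants, compound at 1 μM; binding reported as percent of control.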"}, "[3]": {"tested_on": "Mast/stem cell growth factor receptor Kit (Homo sapiens), P10721 [UNDEFINED MUTATION]", "sequence (P10721 whole entry, looked up, stated change not applied)": "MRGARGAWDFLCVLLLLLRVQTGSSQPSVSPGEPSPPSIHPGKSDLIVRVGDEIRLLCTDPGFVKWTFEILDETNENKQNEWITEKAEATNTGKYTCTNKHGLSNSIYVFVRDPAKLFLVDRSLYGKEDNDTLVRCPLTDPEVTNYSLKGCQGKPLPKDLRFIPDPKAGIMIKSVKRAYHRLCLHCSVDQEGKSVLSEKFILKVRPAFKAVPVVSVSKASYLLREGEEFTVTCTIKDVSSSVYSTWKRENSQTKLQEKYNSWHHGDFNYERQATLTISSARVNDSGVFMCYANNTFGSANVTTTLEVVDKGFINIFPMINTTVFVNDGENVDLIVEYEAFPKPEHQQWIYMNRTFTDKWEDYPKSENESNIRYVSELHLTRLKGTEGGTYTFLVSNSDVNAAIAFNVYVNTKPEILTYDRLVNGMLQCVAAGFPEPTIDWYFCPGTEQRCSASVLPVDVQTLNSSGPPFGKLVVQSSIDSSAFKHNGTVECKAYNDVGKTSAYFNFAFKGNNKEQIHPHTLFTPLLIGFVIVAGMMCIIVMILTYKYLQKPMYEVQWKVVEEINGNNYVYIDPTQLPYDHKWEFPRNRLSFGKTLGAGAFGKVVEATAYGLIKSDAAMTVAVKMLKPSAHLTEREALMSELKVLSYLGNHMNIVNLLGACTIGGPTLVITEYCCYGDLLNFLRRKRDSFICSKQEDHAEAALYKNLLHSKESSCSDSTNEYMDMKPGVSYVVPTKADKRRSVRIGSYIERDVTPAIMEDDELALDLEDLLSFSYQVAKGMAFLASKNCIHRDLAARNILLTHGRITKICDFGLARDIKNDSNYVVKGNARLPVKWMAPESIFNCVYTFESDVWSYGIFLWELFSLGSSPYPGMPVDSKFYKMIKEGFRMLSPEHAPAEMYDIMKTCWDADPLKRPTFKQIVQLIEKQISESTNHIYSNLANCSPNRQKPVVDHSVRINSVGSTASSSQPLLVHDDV", "experiment": "Inhibition of c-KIT 560 to 578 deletion/T670I double mutant in human GISTT1 cells assessed as reduction in STAT3 phosphorylation after 1 hr by Western blot analysis", "type": "cell-based", "summary_of_the_method": "(§2)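 Serial compound dilutions applied for 1 h to GIST-T1, GIST-T1-T670I (CRISPR/Cas9 T670I knock-in, clone confirmed by Sanger sequencing) or GIST-5R cells in DMEM with 10% FBS. Cells then lysed and phospho-proteins detected by standard Western blotting.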"}, "[4]": {"tested_on": "Mast/stem cell growth factor receptor Kit (Homo sapiens), P10721 [UNDEFINED MUTATION]", "experiment": "Inhibition of c-KIT 560 to 578 deletion/T670I double mutant in human GIST5R cells assessed as reduction in STAT3 phosphorylation after 1 hr by Western blot analysis", "type": "cell-based", "summary_of_the_method": "as §2"}, "[5]": {"tested_on": "Mast/stem cell growth factor receptor Kit (Homo sapiens), P10721 [UNDEFINED MUTATION]", "experiment": "Inhibition of c-KIT 560 to 578 deletion mutant in human GISTT1 cells assessed as reduction in S6 phosphorylation at S235/S236 residue at 0.1 uM to 3 uM after 1 hr by Western blot analysis", "type": "cell-based", "summary_of_the_method": "as §2"}, "[6]": {"tested_on": "GISTT1", "experiment": "Induction of apoptosis in human GISTT1 cells harboring c-KIT 560 to 578 deletion/T670I double mutant assessed as increase in cleaved caspase level after 24 hrs by Western blot analysis", "type": "functional, cell-based"}, "[7]": {"tested_on": "Mus musculus", "experiment": "Effect on body weight in nude mouse xenografted with human GIST5R cells at 25 to 100 mg/kg, po administered […] via gavage for 28 days", "type": "ADME, organism-based", "conditions": "in vivo, 672 h", "summary_of_the_method": "as §1"}, "[8]": {"tested_on": "Mast/stem cell growth factor receptor Kit (Homo sapiens), P10721 [D820E]", "sequence (P10721 whole entry D820E, the tested form may be a part)": "as the sequence (P10721 whole entry, looked up, stated change not applied) above, with D820E counted along it", "experiment": "Inhibition of TEL fused c-KIT D820E mutant (unknown origin) transfected in mouse BAF3 cells assessed as growth inhibition after 72 hrs by CCK8 assay", "type": "cell-based", "summary_of_the_method": "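Tel-c-KIT-transformed BaF3 lines (IL-3 independent) kept in RPMI 1640 with 10% FBS, 2% L-glutamine and pen/strep. Cells at 1.5 to 5 × 10^4 cells/mL mixed with graded compound and incubated 72 h at 37 °C, 5% CO2. Viability by CCK-8 absorbance at 450 nm, normalized to DMSO. GI50 from dose–response fit.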"}, "[9]": {"tested_on": "Mus musculus", "experiment": "Inhibition of c-KIT phosphorylation at Y823 residue in tumor of human GIST5R cells xenografted in nude mouse at 100 mg/kg, po administered as single dose and measured after 2 hrs", "type": "functional, organism-based", "summary_of_the_method": "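Female nu/nu mice bearing subcutaneous GIST-5R xenografts (cells in Matrigel, right flank) given one oral gavage dose of 100 mg/kg in HKI suspension (0.5% methocellulose/0.4% Tween80 in ddH2O). Tumors collected over a 2 h time course; p-c-KIT, p-ERK and p-AKT assessed by Western blot; plasma drug levels monitored in parallel.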"}, "[10]": {"experiment": "MRT (0 to infinity) in Sprague-Dawley rat at 10 mg/kg, po measured after 5 to 720 mins by LC-tandem mass spectrometry analysis", "type": "ADME, organism-based", "conditions": "in vivo", "summary_of_the_method": "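Male Sprague–Dawley rats (190-210 g), fasted 12 h, given 1 mg/kg i.v. or 10 mg/kg p.o. in DMSO/5% glucose water (1:9). Blood sampled at 2–720 min (i.v.) or 5–720 min (p.o.). Plasma proteins precipitated with methanol using caffeine internal standard, then LC-MS/MS. Noncompartmental analysis; F = AUC0-∞ ratio corrected for dose; triplicate ±SD.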"}, "[11]": {"tested_on": "Mast/stem cell growth factor receptor Kit (Homo sapiens), P10721 [UNDEFINED MUTATION]", "experiment": "Inhibition of c-KIT 560 to 578 deletion mutant in human GISTT1 cells assessed as reduction in c-KIT autophosphorylation at Y823 residue at 0.1 uM to 3 uM after 1 hr by Western blot analysis", "type": "cell-based", "summary_of_the_method": "as §2"}, "[12]": {"target": "Serine/threonine-protein kinase 25 (Homo sapiens, UniProt O00506)", "sequence (O00506 whole entry, the tested form may be a part)": "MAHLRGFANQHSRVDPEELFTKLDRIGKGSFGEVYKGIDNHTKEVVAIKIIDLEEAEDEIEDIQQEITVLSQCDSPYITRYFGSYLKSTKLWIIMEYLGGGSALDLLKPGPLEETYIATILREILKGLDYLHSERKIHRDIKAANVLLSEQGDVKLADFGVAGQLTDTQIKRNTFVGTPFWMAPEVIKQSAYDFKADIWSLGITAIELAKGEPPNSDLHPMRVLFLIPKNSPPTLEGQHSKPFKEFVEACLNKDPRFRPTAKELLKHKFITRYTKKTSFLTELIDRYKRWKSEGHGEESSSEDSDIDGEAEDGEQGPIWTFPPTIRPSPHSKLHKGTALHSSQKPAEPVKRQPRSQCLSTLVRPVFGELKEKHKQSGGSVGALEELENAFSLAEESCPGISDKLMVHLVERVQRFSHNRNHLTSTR", "experiment": "Inhibition of wild-type human partial length STK25 (V14 to H295 residues) expressed in bacterial expression system after 1 hr by Z-LYTE assay"}, "[13]": {"experiment": "Cmax in mouse at 1 mg/kg, iv measured after 2 to 720 mins by LC-tandem mass spectrometry analysis", "type": "ADME, organism-based", "design": "dose 1 mg/kg, route intravenous", "conditions": "in vivo", "summary_of_the_method": "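Mice dosed 1 mg/kg i.v. or 10 mg/kg p.o.; plasma drug levels by LC-MS/MS, parameters by noncompartmental analysis; values not from triplicate testing.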"}, "[14]": {"tested_on": "Mus musculus", "experiment": "Inhibition of AKT phosphorylation at […] residue in tumor of human GIST5R cells xenografted in nude mouse at 100 mg/kg, po administered as single dose and measured after 2 hrs", "type": "functional, organism-based", "summary_of_the_method": "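Female nu/nu mice bearing subcutaneous GIST-5R tumors (cells in Matrigel, right flank) given one oral dose of 100 mg/kg in 0.5% methylcellulose/0.4% Tween80. Tumors collected over a 2 h time course. p-c-KIT, p-ERK and p-AKT measured alongside plasma drug levels.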"}, "[15]": {"tested_on": "GISTT1", "experiment": "Antiproliferative activity against human GISTT1 cells harboring c-KIT 560 to 578 deletion mutant incubated for 72 hrs by CCK8 assay", "type": "functional", "conditions": "GISTT1, 72 h", "summary_of_the_method": "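Adherent GIST cells seeded at 1.5-5 × 10^4 cells/mL and left overnight at 37 °C, 5% CO2. Medium then replaced with medium holding serial compound dilutions; 72 h incubation. Viability by CCK-8, absorbance at 450 nm, normalized to DMSO control; GI50 from dose-response fit.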"}, "[16]": {"experiment": "AUC (0 to t) in Sprague-Dawley rat at 10 mg/kg, po measured after 5 to 720 mins by LC-tandem mass spectrometry analysis", "type": "ADME, organism-based", "conditions": "in vivo", "summary_of_the_method": "(§3)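 Male Sprague-Dawley rats (190-210 g), fasted 12 h, randomized into two groups: 1 mg/kg i.v. or 10 mg/kg p.o., both formulated in 10% DMSO/90% of 5% glucose water. Blood sampled at 2-720 min (i.v.) or 5-720 min (p.o.). Plasma protein-precipitated with methanol, caffeine internal standard, LC-MS/MS. Noncompartmental analysis; triplicate, ±SD.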"}, "[17]": {"experiment": "AUC (0 to infinity) in Sprague-Dawley rat at 1 mg/kg, iv measured after 2 to 720 mins by LC-tandem mass spectrometry analysis", "type": "ADME, organism-based", "design": "dose 1 mg/kg, route intravenous, time infinity", "conditions": "in vivo", "summary_of_the_method": "as §3"}}, "note": "Active and inactive are the calls of the source. No cut-off for these calls is given here."}
{"smiles": "O=C(CC(=O)Nc1ccc2c(/C=C/c3ccccn3)n[nH]c2c1)Nc1cccc(F)c1", "values": [{"measurement": "inhibition", "setting": "[1]", "value": "Dose-dependent effect"}, {"measurement": "Activity", "setting": "[2]", "value": 0, "unit": "%"}, {"measurement": "inhibition", "setting": "[3]", "value": "Dose-dependent effect"}, {"measurement": "inhibition", "setting": "[4]", "value": "Dose-dependent effect"}, {"measurement": "inhibition", "setting": "[5]", "value": "Active"}, {"measurement": "Activity", "setting": "[6]", "value": "Dose-dependent effect"}, {"measurement": "Activity", "setting": "[7]", "value": "Non-Toxic"}, {"measurement": "GI50", "setting": "[8]", "value": 868, "unit": "nM"}, {"measurement": "inhibition", "setting": "[9]", "value": "inactive"}, {"measurement": "MRT inf", "setting": "[10]", "value": 5.4, "unit": "h"}, {"measurement": "inhibition", "setting": "[11]", "value": "Active"}, {"measurement": "IC50", "setting": "[12]", "value": "> 10000", "unit": "nM"}, {"measurement": "Cmax", "setting": "[13]", "value": 3020, "unit": "ng/mL"}, {"measurement": "inhibition", "setting": "[14]", "value": "inactive"}, {"measurement": "GI50", "setting": "[15]", "value": 52, "unit": "nM"}, {"measurement": "AUC(0-t)", "setting": "[16]", "value": 712, "unit": "ng·h/mL"}, {"measurement": "AUC(0-inf)", "setting": "[17]", "value": 307, "unit": "ng·h/mL"}]}
